Experimental data published in ChEMBL document CHEMBL1135714, “New neplanocin analogues. 12. Alternative synthesis and antimalarial effect of (6'R)-6'-C-methylneplanocin A, a potent AdoHcy hydrolase inhibitor” (J Med Chem, 2002).

Tests used:
[1] = The compound was tested for the dose required to cause 50% suppression of Plasmodium berghei growth in mice.; assay type: functional, Mus musculus
Method in brief: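 Four-day suppressive test in ICR mice infected with P. berghei NK 65, five per group. DMSO solutions were injected intraperitoneally daily on days 0–3 at 0.1–20 mg/kg/day, against infected DMSO-dosed controls. Day-4 parasitemia came from Giemsa-stained tail-blood smears, 1 × 10⁴ erythrocytes per film. EC50 is the dose giving 50% suppression of parasite growth.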

[2] = The compound was tested for survival of the ICR mice (infected with Plasmodium berghei) as a symptom indicative of toxicity on day 4, at a dose of 0.1 mg/kg/day; assay type: functional, Mus musculus
Method in brief: (§1)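 P. berghei (NK 65 strain)-infected ICR mice, groups of five; compound in DMSO given intraperitoneally once daily for four consecutive days starting day 0; five infected DMSO-dosed mice as controls; survival counted on day 4 as toxicity indicator; Giemsa-stained tail blood smears, 1 × 10⁴ erythrocytes per film, for parasitemia.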

[3] = The compound was tested for survival of the ICR mice (infected with Plasmodium berghei) as a symptom indicative of toxicity on day 4, at a dose of 0.5 mg/kg/day; assay type: functional, Mus musculus; method in brief: as §1
[4] = The compound was tested for survival of the ICR mice (infected with Plasmodium berghei) as a symptom indicative of toxicity on day 4, at a dose of 1.0 mg/kg/day; assay type: functional, Mus musculus; method in brief: as §1
[5] = The compound was tested for survival of the ICR mice (infected with Plasmodium berghei) as a symptom indicative of toxicity on day 4, at a dose of 10 mg/kg/day; assay type: functional, Mus musculus; method in brief: as §1
[6] = The compound was tested for survival of the ICR mice (infected with Plasmodium berghei) as a symptom indicative of toxicity on day 4, at a dose of 20 mg/kg/day; assay type: functional, Mus musculus; method in brief: as §1
[7] = The compound was tested for survival of the ICR mice (infected with Plasmodium berghei) as a symptom indicative of toxicity on day 4, at a dose of 2 mg/kg/day; assay type: functional, Mus musculus; method in brief: as §1
[8] = The compound was tested for survival of the ICR mice (infected with Plasmodium berghei) as a symptom indicative of toxicity on day 4, at a dose of 5 mg/kg/day; assay type: functional, Mus musculus; method in brief: as §1
[9] = test system: KATO III stomach cancer cell line; assay: The compound was tested for cytotoxicity against the growth of human gastric carcinoma cell line ( KATO III ).; assay type: functional, cell-based
[10] = test system: Plasmodium berghei; assay: Parasitaemia (%) in tail blood smears from Plasmodium berghei infected ICR mice (Mus musculus) after 4 days; assay type: functional
Method in brief: (§2)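 P. berghei NK 65-infected ICR mice, five per group. Compounds in DMSO were given intraperitoneally once daily for four consecutive days from day 0, at 0.1–20 mg/kg/day. Five infected DMSO-dosed mice served as controls. On day 4, Giemsa-stained tail-blood thin films were read by microscopy, with 1 × 10⁴ erythrocytes counted per film, to give % parasitemia.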

[11] = test system: Plasmodium berghei; assay: Parasitaemia (%) in tail blood smears from Plasmodium berghei infected ICR mice (Mus musculus) at 0.1-mg/kg/day for 4 days; assay type: functional; method in brief: as §2
[12] = test system: Plasmodium berghei; assay: Parasitaemia (%) in tail blood smears from Plasmodium berghei infected ICR mice (Mus musculus) at 0.5-mg/kg/day for 4 days; assay type: functional; method in brief: as §2
[13] = test system: Plasmodium berghei; assay: Parasitaemia (%) in tail blood smears of Plasmodium berghei infected ICR mice (Mus musculus) at 1.0 mg/kg/day after 4 days; assay type: functional; method in brief: as §2
[14] = test system: Plasmodium berghei; assay: Parasitaemia (%) in tail blood smears of Plasmodium berghei infected ICR mice (Mus musculus) at 10 mg/kg/day after 4 days; assay type: functional; method in brief: as §2
[15] = test system: Plasmodium berghei; assay: Parasitaemia (%) in tail blood smears of Plasmodium berghei infected ICR mice (Mus musculus) at 2 mg/kg/day after 4 days; assay type: functional; method in brief: as §2
[16] = test system: Plasmodium berghei; assay: Parasitaemia (%) in tail blood smears of Plasmodium berghei infected ICR mice (Mus musculus) at 5 mg/kg/day after 4 days; assay type: functional; method in brief: as §2
[17] = test system: Vero; assay: The compound was tested for cytotoxicity against monkey kidney cell line ( Vero ).; assay type: functional, cell-based; details: Chlorocebus sabaeus
[18] = test system: Plasmodium falciparum; assay: In vitro antimalarial activity against Plasmodium falciparum
[19] = test system: Plasmodium berghei; assay: Parasitaemia (%) in tail blood smears from Plasmodium berghei infected ICR mice (Mus musculus) at 0.1 mg/kg/day for 4 days; assay type: functional; method in brief: as §2
[20] = test system: Plasmodium berghei; assay: Parasitaemia (%) in tail blood smears of Plasmodium berghei infected ICR mice (Mus musculus) at 0.5 mg/kg/day after 4 days; assay type: functional; method in brief: as §2
[21] = test system: Plasmodium berghei; assay: Parasitaemia (%) in tail blood smears of Plasmodium berghei infected ICR mice (Mus musculus) at 20 mg/kg/day after 4 days; assay type: functional; method in brief: as §2
[22] = The compound was tested for survival of the ICR mice (infected with Plasmodium berghei) as a symptom indicative of toxicity on day 4, at different doses 20 mg/kg/day; assay type: functional, Mus musculus; method in brief: as §1
[23] = test system: Plasmodium berghei; assay: Percent parasitaemia in tail blood smears from Plasmodium berghei infected ICR mice (Mus musculus) at 0.5-mg/kg/day after 4 days; assay type: functional; method in brief: as §2

Compound | EC50 [1] [mg/kg/day] | Survival [2] | Survival [3] | Survival [4] | Survival [5] | Survival [6] | Survival [7] | Survival [8] | IC50 [9] [µM] | Parasitemia [10] [%] | Parasitemia [11] [%] | Parasitemia [13] [%] | Parasitemia [14] [%] | Parasitemia [15] [%] | Parasitemia [16] [%] | IC50 [18] [µM] | other results
C[C@@H](O)C1=C[C@@H](n2cnc3c(N)ncnc32)[C@H](O)[C@@H]1O | 1 | 5 | 5 | 5 | 5 | 2 | 5 | 5 | 1.1 | 21 | 21 | 10 | 2 | 5 | 2 | 0.1 | Parasitemia [12]: 21%; IC50 [17]: > 1800 µM
CCN(CC)CCCC(C)Nc1ccnc2cc(Cl)ccc12 (stereo not given) [CHLOROQUINE] | 1.8 | 5 | 5 | 5 | 5 | 5 | 5 | 5 | – | 21 | – | 18 | 2 | 7 | 3 | – | Parasitemia [19]: 21%; Parasitemia [20]: 20%; Parasitemia [21]: 1%
Nc1ncnc2c1ncn2[C@@H]1C=C(CO)[C@@H](O)[C@H]1O [NEOPLANOCIN A] | > 5 | 5 | 5 | 5 | 0 | – | 5 | 5 | 0.22 | 21 | 20 | 21 | – | 21 | 12 | 0.2 | Survival [22]: 0; Parasitemia [23]: 21%
